Results taken from ChEMBL document CHEMBL4033786, “Discovery of Novel 1-Cyclopentenyl-3-phenylureas as Selective, Brain Penetrant, and Orally Bioavailable CXCR2 Antagonists” (J Med Chem, 2018).
Converted amounts (≈) assume the structure as drawn.

Legend:
[1] = target: T1, C-X-C chemokine receptor type 2 (Homo sapiens, UniProt P25025); experiment: Antagonist activity at TEV protease cleavage site linked GAL4-VP16-fused recombinant human CXCR2 expressed in cells assessed as inhibition of […] human CXCL1-stimulated beta-arrestin recruitment by CCF4-AM-fluorescence based FRET assay; assay type: cell-based; details: read-out: pIC50 (converted)
T1 sequence (P25025 whole entry): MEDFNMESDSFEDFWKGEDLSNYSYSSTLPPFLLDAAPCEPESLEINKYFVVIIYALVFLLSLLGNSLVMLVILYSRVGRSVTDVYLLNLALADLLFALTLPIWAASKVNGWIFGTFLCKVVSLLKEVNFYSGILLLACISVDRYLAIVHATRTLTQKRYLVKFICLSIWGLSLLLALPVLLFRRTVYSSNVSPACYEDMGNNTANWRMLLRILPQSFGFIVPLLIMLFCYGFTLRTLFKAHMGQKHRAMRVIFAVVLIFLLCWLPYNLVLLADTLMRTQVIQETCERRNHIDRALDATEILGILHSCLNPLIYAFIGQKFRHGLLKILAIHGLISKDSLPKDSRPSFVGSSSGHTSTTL
Summary of the method: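 Stable cell line expressing recombinant human CXCR2 linked to a TEV site and Gal4-VP16. Cells were starved 24 h at 37 °C, 5% CO2, then resuspended at ~200,000 cells/mL. They were given compound in DMSO (concentration-response), stimulated with 80 nM hCXCL1 and incubated overnight at 37 °C. CCF4-AM substrate was then added for 2 h at RT in the dark.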

[2] = Passive permeability in MDCK2-MDR1 cells transduced with BacMam2-BCRP at 3 uM after 90 mins by Transwell assay; assay type: ADME, cell-based, Canis lupus familiaris, MDCK-MDR1; details: dog; read-out: permeability
Summary of the method: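 MDCKII-MDR1 cells transduced with BacMam2-BCRP and grown in Transwells. Compound at 3 μM, in duplicate, was incubated 90 min A→B (and B→A) with and without GF120918 (5 μM, dual P-gp/BCRP inhibitor). Passive permeability (Pexact, nm/s) was calculated by an equation from earlier work. The permeability ratio is A→B permeability with GF120918 over A→B permeability without it.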

[3] = Efflux ratio of passive permeability in MDCK2-MDR1 cells transduced with BacMam2-BCRP at 3 uM after 90 mins by Transwell assay; assay type: ADME, cell-based, Canis lupus familiaris, MDCK-MDR1; details: dog
Summary of the method: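 MDCKII-MDR1 cells transduced with BacMam2-BCRP in Transwells. Compound at 3 μM was measured in duplicate, A→B and B→A, after 90 min, with and without 5 μM GF120918. ER = B→A/A→B permeability without inhibitor. System qualified with amprenavir and dantrolene ERs.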

[4] = Solubility of compound in fasted state simulated intestinal fluid measured after 4 hrs; assay type: physicochemical
Summary of the method: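 Solubility in FaSSIF, read after 4 h incubation.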

[5] = target: T1, C-X-C chemokine receptor type 2; experiment: Antagonist activity at CXCR2 in human whole blood assessed as inhibition of GROalpha-stimulated CD11b upregulation preincubated for 15 mins followed by GROalpha stimulation measured after 15 mins by FITC-staining based FACS analysis

Structure (SMILES) | IC50 [1] [nM] | Papp at 1.5 h, 3 µM [2] [×10⁻⁶ cm/s] | efflux ratio at 1.5 h, 3 µM [3] | solubility at 4 h [4] [µg/mL] | IC50 [5] [nM]
CC(C)S(=O)(=O)c1c(Cl)ccc(NC(=O)NC2CCCC2(C)C)c1O (racemic) | 158 | – | – | – | –
CC(C)S(=O)(=O)c1c(Cl)ccc(NC(=O)NC2CCC=C2F)c1O (racemic) | 10 | – | – | – | –
CC(C)S(=O)(=O)c1c(Cl)ccc(NC(=O)Nc2cccc(F)c2Cl)c1O | 0.398 | – | – | – | –
CC(C)(CO)S(=O)(=O)c1c(Cl)ccc(NC(=O)N[C@@H]2CCC=C2Cl)c1O | 3.98 | – | – | – | –
CC(C)(CCO)S(=O)(=O)c1c(Cl)ccc(NC(=O)N[C@@H]2CCC=C2Cl)c1O | 0.251 | – | – | – | –
CC1=CCCCC1NC(=O)Nc1ccc(Cl)c(S(=O)(=O)C(C)C)c1O (racemic) | 12.6 | – | – | – | –
CC1=CCC[C@H]1NC(=O)Nc1ccc(Cl)c(S(=O)(=O)C2(C)CCCOC2)c1O (stereo not given in full) | 2 | 26.7 | 3.4 | 4.1 (≈ 9.56 µM) | 200
CC1=CCC[C@H]1NC(=O)Nc1ccc(Cl)c(S(=O)(=O)C2CCN(CCF)CC2)c1O | 0.631 | 21.2 | 7.3 | 288 (≈ 625 µM) | 200
CC1=CCC[C@H]1NC(=O)Nc1ccc(Cl)c(S(=O)(=O)C2CCN(C3CCC3)CC2)c1O | 0.398 | 32 | 3.3 | 491 (≈ 1050 µM) | 501
CC1=CCC[C@H]1NC(=O)Nc1ccc(Cl)c(S(=O)(=O)C(C)(C)CN(C)C)c1O | 126 | – | – | 395 (≈ 920 µM) | –
CC(C)S(=O)(=O)c1c(Cl)ccc(NC(=O)NC2CCC3CC32)c1O (stereo not given) | 25.1 | – | – | – | –
CC1=CCC[C@H]1NC(=O)Nc1ccc(Cl)c(S(=O)(=O)C2(CF)CCOCC2)c1O | 1.26 | 21.8 | 18.7 | 14.9 (≈ 33.3 µM) | 251
COCC(C)S(=O)(=O)c1c(Cl)ccc(NC(=O)N[C@@H]2CCC=C2C)c1O (stereo not given in full) | 1.26 | 28.2 | 3.2 | 72 (≈ 179 µM) | 398
CC(C)S(=O)(=O)c1c(Cl)ccc(NC(=O)NC2CCCC=C2Cl)c1O (racemic) | 10 | – | – | – | –
CC1=CCC[C@H]1NC(=O)Nc1ccc(Cl)c(S(=O)(=O)C2CCN(CC(F)F)CC2)c1O | 2.51 | 17.7 | 9.4 | 59 (≈ 123 µM) | –
CC(C)S(=O)(=O)c1c(Cl)ccc(NC(=O)NC2CCC=C2Cl)c1O (racemic) | 1 | – | – | – | –
CC(C)S(=O)(=O)c1c(Cl)ccc(NC(=O)NC2C=CCC2)c1O (racemic) | 6.31 | – | – | – | –
CC1=CCC[C@H]1NC(=O)Nc1ccc(Cl)c(S(=O)(=O)C2CC3(COC3)C2)c1O | 1 | 12.4 | 25.5 | 127 (≈ 297 µM) | –
CC1=CCC[C@H]1NC(=O)Nc1ccc(Cl)c(S(=O)(=O)C2(F)CCOC2)c1O (stereo not given in full) | 0.794 | 28.1 | 7 | 39 (≈ 93.1 µM) | –

Structure (SMILES) | IC50 [1] [nM] | Papp at 1.5 h, 3 µM [2] [×10⁻⁶ cm/s] | efflux ratio at 1.5 h, 3 µM [3] | solubility at 4 h [4] [µg/mL] | IC50 [5] [nM]
CO[C@@H]1CCC[C@H]1NC(=O)Nc1ccc(Cl)c(S(=O)(=O)C(C)C)c1O (racemic) | 251 | – | – | – | –
CC1=C(F)CCC1NC(=O)Nc1ccc(Cl)c(S(=O)(=O)C(C)C)c1O (racemic) | 1.58 | – | – | – | –
CC(C)S(=O)(=O)c1c(Cl)ccc(NC(=O)NC2CCN(C)C2)c1O (racemic) | > 10000 | – | – | – | –
O=C(Nc1ccc(Cl)c(S(=O)(=O)C2(F)CCOCC2)c1O)N[C@@H]1CCC=C1Cl | 0.501 | – | – | – | –
CC1=CCC[C@H]1NC(=O)Nc1ccc(Cl)c(S(=O)(=O)C2(C)CCOC2)c1O (stereo not given in full) | 1.26 | 31.8 | 3.8 | 33.2 (≈ 80 µM) | 126
CC(C)S(=O)(=O)c1c(Cl)ccc(NC(=O)NC2CCCCC2)c1O | 50.1 | – | – | – | –
CC1=CCC[C@H]1NC(=O)Nc1ccc(Cl)c(S(=O)(=O)C2(F)CCOCC2)c1O | 0.2 | 32.3 | 6.2 | 3.3 (≈ 7.62 µM) | 63.1
O=C(Nc1ccc(Cl)c(S(=O)(=O)C2COC2)c1O)N[C@@H]1CCC=C1Cl | 316 | – | – | – | –
CC1=CCCC1NC(=O)Nc1ccc(Cl)c(S(=O)(=O)C(C)C)c1O (racemic) | 0.398 | – | – | – | –
CC(C)S(=O)(=O)c1c(Cl)ccc(NC(=O)NC2CCCC23CC3)c1O (racemic) | 39.8 | – | – | – | –
CC(C)S(=O)(=O)c1c(Cl)ccc(NC(=O)NC2CCCOC2)c1O (racemic) | 631 | – | – | – | –
CC1CCC(NC(=O)Nc2ccc(Cl)c(S(=O)(=O)C(C)C)c2O)C1 (racemic) | 200 | – | – | – | –
CC1=CCC[C@H]1NC(=O)Nc1ccc(Cl)c(S(=O)(=O)C2CCCOC2)c1O (stereo not given in full) | 1.58 | 26.3 | 9.6 | 13.7 (≈ 33 µM) | 251
CCC1(S(=O)(=O)c2c(Cl)ccc(NC(=O)N[C@@H]3CCC=C3C)c2O)CCOCC1 | 0.316 | 32.4 | 3.2 | 16 (≈ 36.1 µM) | 398
CC1CCCC1NC(=O)Nc1ccc(Cl)c(S(=O)(=O)C(C)C)c1O (racemic) | 10 | – | – | – | –
CC(C)S(=O)(=O)c1c(Cl)ccc(NC(=O)NC2CCN(C)CC2)c1O | > 10000 | – | – | – | –
CC(C)(CO)S(=O)(=O)c1c(Cl)ccc(NC(=O)N[C@H]2CCC=C2Cl)c1O | 501 | – | – | – | –
CC1=CCC[C@H]1NC(=O)Nc1ccc(Cl)c(S(=O)(=O)C(F)(F)CN(C)C)c1O | 2 | 26.6 | 12.6 | 128 (≈ 293 µM) | 631
CC(C)S(=O)(=O)c1c(Cl)ccc(NC(=O)NC2CCOCC2)c1O | 1260 | – | – | – | –

Structure (SMILES) | IC50 [1] [nM] | Papp at 1.5 h, 3 µM [2] [×10⁻⁶ cm/s] | efflux ratio at 1.5 h, 3 µM [3] | solubility at 4 h [4] [µg/mL] | IC50 [5] [nM]
CC(C)S(=O)(=O)c1c(Cl)ccc(NC(=O)NC2CCC=C2C(F)(F)F)c1O (racemic) | 25.1 | – | – | – | –
CC(C)S(=O)(=O)c1c(Cl)ccc(NC(=O)NC2CCCC2)c1O | 10 | – | – | – | –
O=C(Nc1ccc(Cl)c(S(=O)(=O)C2COC2)c1O)N[C@H]1CCC=C1Cl | 2510 | – | – | – | –
CC(C)S(=O)(=O)c1c(Cl)ccc(NC(=O)NC2C=CCCC2)c1O (racemic) | 10 | – | – | – | –
CC1=CCC[C@H]1NC(=O)Nc1ccc(Cl)c(S(=O)(=O)C2(C)CCOCC2)c1O | 0.501 | 53.2 | 3.4 | 6.1 (≈ 14.2 µM) | 200
CC1=CCC[C@H]1NC(=O)Nc1ccc(Cl)c(S(=O)(=O)C2CCN(CC(F)(F)F)CC2)c1O | 316 | – | – | – | –
CC1=CCC[C@H]1NC(=O)Nc1ccc(Cl)c(S(=O)(=O)C2(C)CCN(C3CCC3)CC2)c1O | 3.98 | – | – | 139 (≈ 289 µM) | –
CC(C)CN(C[C@@H](O)[C@H](Cc1ccccc1)NC(=O)O[C@H]1CCOC1)S(=O)(=O)c1ccc(N)cc1 | – | – | > 12 | – | –
CC1=CCC[C@H]1NC(=O)Nc1ccc(Cl)c(S(=O)(=O)C(C)(C)C2CCOCC2)c1O | 0.501 | 30.3 | 3.9 | 1.4 (≈ 3.06 µM) | 398
CC1=CCC[C@H]1NC(=O)Nc1ccc(Cl)c(S(=O)(=O)C(C)(C)C2COC2)c1O | 0.251 | 29.6 | 3.2 | 7 (≈ 16.3 µM) | –
CC1=CCC[C@H]1NC(=O)Nc1ccc(Cl)c(S(=O)(=O)[C@@H]2CC[C@@H](O)C2)c1O | 0.251 | 7.2 | 26.8 | 15.1 (≈ 36.4 µM) | –
O=C(Nc1ccc(Cl)c(S(=O)(=O)C2(F)CCOCC2)c1O)N[C@H]1CCC=C1Cl | 100 | – | – | – | –
CC(C)(CCO)S(=O)(=O)c1c(Cl)ccc(NC(=O)N[C@H]2CCC=C2Cl)c1O | 79.4 | – | – | – | –
CC1CCCCC1NC(=O)Nc1ccc(Cl)c(S(=O)(=O)C(C)C)c1O (racemic) | 316 | – | – | – | –
CC1=C(Cl)CCC1NC(=O)Nc1ccc(Cl)c(S(=O)(=O)C(C)C)c1O (racemic) | 3.16 | – | – | – | –
CC1=CCC[C@H]1NC(=O)Nc1ccc(Cl)c(S(=O)(=O)C2(CCF)CCOCC2)c1O | 31.6 | 33.7 | 10.8 | 26.7 (≈ 57.9 µM) | –
COC1CCCCC1NC(=O)Nc1ccc(Cl)c(S(=O)(=O)C(C)C)c1O (racemic) | 1580 | – | – | – | –
CCC1CCCC1NC(=O)Nc1ccc(Cl)c(S(=O)(=O)C(C)C)c1O (racemic) | 63.1 | – | – | – | –
O=C1CN(/N=C/c2ccc(-c3ccc([N+](=O)[O-])cc3)o2)C(O)=N1 [DANTROLENE] | – | – | > 5 | – | –
